This is a sample that favours compounds with a hit; in the whole collection about 4% have one here.
GPR7 antag = antagonists of human GPR7 (neuropeptides B/W receptor 1); P48145; GPR7-expressing cells, fluorescence antagonist assay; inhibition, % at 4.4 µM; 1.1% of 290,000 active; AID 1861; in the data active = inhibition above about 16%, passing the limit was not always enough;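 also: cells stimulated with the agonist NPW; 0% = agonist with vehicle and 100% = vehicle without agonist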
TAAR1 antag = antagonists of human TAAR1; CHO RD-HGA16 TAAR1, Fluo-8 calcium fluorescence, antagonist; inhibition, % at 3 µM; 1.5% of 360,000 active;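 active = inhibition above a per-plate cutoff, the mean inhibition of test compounds on that plate plus 3 SD, cut at about 49% in these data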;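 also: 0% = DMSO plus EC80 beta-PEA response and 100% = DMSO alone without agonist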
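Test system – hTAAR1-expressing CHO RD-HGA16 cells, Gα16-coupled · Also added – β-PEA at EC80 concentration, post-compound challenge · Compound – 3 µM, single point · Incubation – dye loading 75 min at 37 °C, then 30 min room temperature · Measured by – Fluo-8 intracellular calcium dye fluorescence, real-time kinetic reads · Benchmarks – vehicle and agonist controls · Replicates – singlicate, one well per test compound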
DAGLB inh = blocks human DAGLB lipase activity; Q8NCG7; HEK293T DAGLB membrane lysate, EnzChek fluorogenic substrate; inhibition, % at 5.17 µM; 0.059% of 340,000 active; AID 504411; in the data active = inhibition above about 34%;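 also: 0% = enzyme with vehicle and 100% = wells lacking enzyme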
MPTP block = inhibitors of mitochondrial permeability transition pore; isolated mouse mitochondria, Ca2+ swelling absorbance, 30 min; inhibition, % at 10 µM; 1.4% of 360,000 active; AID 602449;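 active = inhibition of 50% or more, scaled per plate between neutral and stimulator controls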;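 also: 0% = DMSO wells given calcium and 100% = 1 mM EGTA wells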
TAAR1 agonist = human TAAR1 agonism; 0.99% of 360,000 active; Q96RJ0; activation, % at 3 µM; CHO RD-HGA16 TAAR1, Fluo-8 calcium fluorescence; vehicle wells 0%, saturating PEA agonist 100%;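 active = activation above the mean activation of all test compounds in the run plus 3 SD, cut at about 38% in these data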
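Benchmarks: low control DMSO, high control PEA (EC100); System: CHO RD-HGA16 cells carrying human TAAR1 plus Gα16; Detection: Fluo-8 fluorescence, 5 s baseline then 140 s kinetic read; Schedule: 17-24 h plating, Fluo-8 75 min 37 °C, 30 min RT; Read-out basis: % activation from peak over basal fluorescence ratio, DMSO-to-PEA scaled.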
MPTP counter = mitochondrial membrane potential, counter-screen; AID 624504; inhibition, % at 10 µM; 78% of 5,000 active; isolated mitochondria, Rhodamine 123 fluorescence; shares compounds with MPTP block; in the data active = inhibition above about 22%;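 also: 0% = DMSO vehicle and 100% = positive control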
MPTP swell DR = dose response confirmation of mitochondrial permeability transition pore inhibitors | isolated mitochondria swelling, absorbance | shares compounds with MPTP block | IC50, µM | 58% of 780 active; in the data active = IC50 below about 20 µM
MPTP cs DR = counter-screen for mitochondrial permeability transition pore inhibitors, dose response. IC50, µM. isolated mitochondria counterscreen, fluorescence read-out. shares compounds with MPTP block. 49% of 780 active; in the data active = IC50 below about 80 µM
The depositor's hits bear a star; nt = no result shown.

SMILES	GPR7 antag	TAAR1 antag	DAGLB inh	MPTP block	TAAR1 agonist	MPTP counter	others
COc1cccc(C(C)NC(=O)Nc2cc(Cl)ccc2OC)c1 (stereo unspecified)	-15	11	-4	-1	4	nt
O=C(C1CCCCC1)N1C[C@H](O)[C@@H](n2cc(C3CC3)nn2)C[C@@H]1c1ccccc1	nt	-18	0	0	4	nt
CCOC(=O)c1c(-c2ccccc2)csc1NC(=O)CSc1nc(N)cc(N)n1	7	10	1	80*	-1	43*
Cc1ccc(NC(=O)c2ccc(S(=O)(=O)N3CCOCC3)cc2)cc1	-4	5	-3	0	-3	nt
Oc1ccccc1-c1nc(NCc2ccco2)c2ccccc2n1	-17	9	-2	22	4	nt
COc1cc(C[C@@H]2C(=O)OC[C@H]2Cc2ccc(OC)c(OC)c2)ccc1O	nt	14	1	92*	16	80*
C(=C\c1nc(N2CCCCCC2)c2ccccc2n1)/c1ccccc1	-9	8	-16	65*	21	93*
O=C1Nc2ccccc2-c2nnnn2C1N1CCCC1 (stereo unspecified)	nt	-8	nt	4	0	nt
CC1(C(=O)Nc2cccc3cccnc23)CCN1Cc1cccc2c1OCO2 (stereo unspecified)	nt	-6	nt	-1	-1	nt
O=C(c1ccc2c(=O)n(C3CCCC3)c(=S)[nH]c2c1)N1CCCCCC1	-20	3	-4	89*	2	79*
CC(C)c1ccc(COc2ccc(C(=O)N3CCOCC3)cc2)cc1	-4	-5	0	67*	2	49*
OC[C@@H]1CN(Cc2ccc3c(c2)OCO3)C[C@H](n2cnc3c(NC4CCCC4)ncnc32)O1	nt	-26	nt	-2	4	nt
Cc1ccc(C2NC(=O)c3[nH]nc(-c4ccccc4)c32)cc1 (stereo unspecified)	nt	-23	nt	nt	3	nt
Clc1ccc2c(NCc3ccccc3)ccnc2c1	14	25	-1	88*	7	83*
COc1cccc(Nc2nc3ccccc3nc2NS(=O)(=O)c2cccs2)c1	-7	19	9	58*	7	71*
COc1ccc(Nc2cc(C)nc(NCc3ccccc3)n2)cc1	4	-6	nt	57*	35	47*
CN1CCN(/N=C/c2ccc(-c3ccccc3)cc2)CC1	-2	4	-2	70*	24	-11
Cc1c(CC(=O)Nc2ccc(Cl)cc2)sc2ccc(Cl)cc12	-7	14	-17	88*	0	91*
O=C(NCc1ccccc1)c1ccc2nnsc2c1	-4	0	-2	2	5	nt
O=C(c1cccs1)N1CCN(c2nc3ccccc3s2)CC1	-4	9	-4	-1	2	nt
O=C1NC[C@H](CCCCN2C[C@H](Cc3ccccc3)N(CCc3ccc(O)cc3)C(=O)C2=O)N(CCc2ccccc2)C1=O	nt	-8	nt	1	2	nt
O=[N+]([O-])c1ccc(NN=Cc2cccc3ccccc23)cc1	nt	0	0	89*	2	71*
CCOC(=O)c1cc(NC(=O)Nc2ccc(Br)cc2)c(C)nc1C	-1	21	-6	74*	10	70*
Cc1ccc(S(=O)(=O)N2C[C@H]3[C@H]4C(=O)N(c5ccccc5)C(=O)[C@H]4C[C@H](OC(=O)NCc4ccccc4F)[C@@]3(O)C2)cc1	nt	17	0	0	1	nt
CCN(c1ccccc1)S(=O)(=O)c1ccc(Oc2ccccc2)c(N)c1	nt	39	-4	1	0	nt
COc1cc(-c2noc(C)c2C#CCO)cc(OC)c1OC	-7	-15	-4	0	5	nt
O=C(Cn1c(C(F)(F)F)nc2ccccc21)OCC(=O)c1c[nH]c2ccccc12	3	41	-1	2	13	nt

Compound activity from PubChem BioAssay.
